High-throughput results (PubChem BioAssay)
A1 apoptosis 2 – compounds inhibiting A1, read as caspase activation | MEF A1-2A-BIM cells, caspase-Glo luminescence, 3 h; percent of clofoctol response, DMSO zero | 24,000 tested, under 10 active | AID 2465 | caspase activation, % (no concentration beside the values); in the data active = caspase activation above about 5.9%
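Test system – A1-2A-BIM-expressing MEF cells · Input – 2500 cells/well · Medium – RPMI-1640 growth medium with 10% FBS · Compound dosing – 50 nL pinned compound · Timing – 3 h compound exposure at 37 °C · Technique – Caspase-Glo luminescence (DEVD substrate) · Evaluation – Caspase-3/7 activity from luminescence increase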
T cruzi intra – inhibitors of intracellular Trypanosoma cruzi; 22,000 compounds, 4.9% hits; intracellular Trypanosoma cruzi in host cells, plate reader; activity score (inhibition), % at 5.01 µM; in the data active = activity score above about 55%;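 also: parasites and compound incubated about four days before reading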
INS-1E rescue – preserves ATP levels in cytokine-treated INS-1E cells; INS-1E cytokine-induced death, ATP luminescence, 48 h; normalised: neutral wells 0, positive control 100; protection from cytokine-induced ATP loss, % at 10 µM; 20,000 compounds, 0.1% hits; AID 488910;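 active = mean replicate protection from cytokine-induced ATP loss at least 50% and at least 75% of replicates each reaching 50%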
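Test system: INS-1E rat cells | Quantity: 8000 cells per well | Medium: Phenol-red-free RPMI with 5% fetal bovine serum | Reagent: Cytokine cocktail of IFN-γ, TNF-α and IL-1β | Doses: One compound concentration, pin transfer | Timing: 48 h co-treatment, 10 min post-lysis read | Technique: Luminescent ATP assay (CellTiter-Glo)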
Hits are given with their value; 0 = inactive; - = no result shown. This excerpt belongs to a sample that is enriched for hits.

SMILES	A1 apoptosis 2	T cruzi intra	INS-1E rescue
COC(=O)c1c2oc(c1C(=O)OC)C(=O)N[C@@H](Cc1ccccc1)Cn1cc(nn1)[C@H](Cc1ccccc1)NC(=O)N[C@@H](CO)CC2	0	-	-
O=C(CCCCCC(=O)Nc1ccccc1O)N/N=C/c1ccc(Br)s1	0	0	0
O=C(CCCCCC(=O)N/N=C/c1cc(Br)cs1)NO	0	-	-
O=C(O)CCCCCCC(=O)N/N=C/c1cn(S(=O)(=O)c2ccccc2)c2ccccc12	-	0	0
C[C@H](CO)N1C[C@H](C)[C@H](CN(C)Cc2ccccc2)OCCCC[C@H](C)Oc2ccc(NS(=O)(=O)c3ccccc3)cc2C1=O	0	-	-
C[C@H]1CN([C@@H](C)CO)C(=O)Cc2cc(NC(=O)Nc3cccc4ccccc34)ccc2O[C@@H]1CN(C)Cc1ccc(Oc2ccccc2)cc1	0	70	0
C[C@@H]1CN([C@@H](C)CO)C(=O)c2cccc(NC(=O)Nc3cccc4ccccc34)c2O[C@H]1CN(C)C(=O)Nc1ccccc1	0	0	0
C=CCOc1ccccc1/C=N/NC(=O)c1ccccc1O	0	0	0
C[C@H](CO)N1C[C@H](C)[C@@H](CN(C)Cc2ccccc2)Oc2ccc(NS(=O)(=O)c3ccc(Cl)cc3)cc2CC1=O	0	-	-
Cc1ccc(S(=O)(=O)N(C)C[C@H]2Oc3c(NC(=O)c4nc5ccccc5s4)cccc3C(=O)N([C@H](C)CO)C[C@H]2C)cc1	-	0	0
C[C@H](CO)N1C[C@H](C)[C@H](CN(C)Cc2ccc(C(=O)Nc3ccccc3N)cc2)Oc2ccc(N(C)C)cc2C1=O	0	0	0
C[C@@H]1CN([C@H](C)CO)C(=O)Cc2cc(NS(=O)(=O)c3ccccc3)ccc2O[C@@H]1CN(C)S(=O)(=O)c1ccc(Cl)cc1	-	68.2	0
O=C(N/N=C/c1ccc(Br)cc1)c1ccccc1O	0	0	0
C[C@H]1CN([C@@H](C)CO)C(=O)Cc2cc(NC(=O)Nc3ccc(F)cc3)ccc2O[C@@H]1CN(C)Cc1ccc(C(F)(F)F)cc1	0	83.8	0
COC(=O)CCCCCCC(=O)N/N=C/C[C@H](O)[C@H](O)[C@@H](C)O	-	0	0
C[C@@H]1CN([C@@H](C)CO)C(=O)Cc2cc(NC(=O)Nc3cccc4ccccc34)ccc2O[C@H]1CN(C)Cc1ccc(-c2ccccc2)cc1	0	-	-
CCOc1cccc(/C=N/NC(=O)CCCCCCC(=O)OC)c1OCC	0	0	0
O=C(N/N=C/c1cccc(O)c1O)c1ccccn1	-	0	0
Cc1nc(S(=O)(=O)NC[C@@H]2CCCN(Cc3ccc(OCCO)cc3)C2)cn1C	0	-	-
C[C@H]1CN([C@@H](C)CO)C(=O)Cc2cc(NS(=O)(=O)c3ccc(Cl)cc3)ccc2O[C@@H]1CN(C)Cc1ccccc1	-	69	0
COC(=O)CCCCCCC(=O)N/N=C/[C@@H]1CCCN1C(=O)OC(C)(C)C	0	0	0
O=C(NO)c1cccc(C(=O)N/N=C/c2cccc(O)c2)c1	0	0	0
C[C@@H]1CN([C@@H](C)CO)C(=O)c2cccc(NC(=O)C3CC3)c2O[C@H]1CN(C)Cc1ccc(Oc2ccccc2)cc1	0	63.1	0
COCCOC(=O)N1C(=O)[C@@]2(c3cc(C#CC4(O)CCCCCC4)ccc31)[C@H](C(=O)NC[C@H](O)c1ccccc1)[C@H]1C(=O)O[C@H](c3ccccc3)[C@H](c3ccccc3)N1[C@@H]2c1ccccc1OCCO	0	-	-
C[C@H]1CCCCO[C@@H](CN(C)C(=O)Nc2ccc(C(F)(F)F)cc2)[C@@H](C)CN([C@@H](C)CO)C(=O)c2cc(NC(=O)Nc3ccc(F)cc3)ccc2O1	0	-	-
COc1ccc(S(=O)(=O)Nc2ccc3c(c2)CC(=O)N([C@@H](C)CO)C[C@@H](C)[C@@H](CN(C)S(=O)(=O)c2ccc(C)cc2)O3)cc1	-	63.1	0
O=C1O[C@H](c2ccccc2)[C@H](c2ccccc2)N2[C@H]1[C@@H](C(=O)O)[C@]1(C(=O)Nc3ccc(C#CC4(O)CCCCCC4)cc31)[C@H]2c1ccccc1OCCO	0	-	-
C[C@@H]1CN([C@H](C)CO)C(=O)c2cccc(NC(=O)C3CC3)c2O[C@@H]1CN(C)Cc1ccc(Oc2ccccc2)cc1	-	0	0
